Measurements from different studies.
Each line is one published result; the experiments were not run side by side. Converted amounts (≈) assume the structure as drawn.
Organism: Mycobacterium tuberculosis
Effect on: microbial growth

| SMILES | test system | measurement | result |
| --- | --- | --- | --- |
| CC(CNc1cc(-c2ccccn2)nc2nncn12)c1ccccc1 (centres unmarked) | H37RV | MIC | 35 µM (≈ 11.6 µg/mL) |
| COc1ccc(-c2cc(C(F)(F)F)c3c(N)c(C(=O)Nc4ccc(C)c(C)c4)sc3n2)cc1 | H37RV | IC50 | > 100 µM |
| O=C(Cc1ccccc1)Nc1cc(-c2ccccn2)nc2nncn12 | H37RV | IC90 | 2 µM |
| O=c1[nH]c2cc(CO)c(Cl)cc2c(=O)n1Cc1cccnc1 | H37RV | MIC90 | > 100 µM |
| Cc1ccc(CCNc2cc(-c3ccc(Cl)s3)nc3nncn23)cc1 | H37RV | MIC | 4.8 µM (≈ 1.78 µg/mL) |
| N#Cc1cc2[nH]c(=S)n(Cc3cccnc3)c(=O)c2cc1Cl | H37RV | MIC90 | > 100 µM |
| COc1ccc(-c2cc(C(F)(F)F)c3c(N)c(C(=O)NCc4ccccc4)sc3n2)cc1 | H37RV | IC50 | > 100 µM |
| CO[C@H]1/C=C/O[C@@]2(C)Oc3c(C)c(O)c4c(O)c(c(/C=N/N5CCN(C)CC5)c(O)c4c3C2=O)NC(=O)/C(C)=C\C=C\[C@H](C)[C@H](O)[C@@H](C)[C@@H](O)[C@@H](C)[C@H](OC(C)=O)[C@@H]1C | – | MIC50 | 0.01 µg/mL (≈ 0.0122 µM) |
| COc1ccc(-c2cc(C(F)(F)F)c3c(N)c(C(=O)NC(C)C4CCCCC4)sc3n2)cc1 (centres unmarked) | H37RV | IC50 | 0.93 µM |
| O=C(O)c1cc2[nH]c(=S)n(Cc3cccnc3)c(=O)c2cc1Cl | H37RV | MIC90 | > 100 µM |
| NCC[C@H](O)C(=O)N[C@@H]1C[C@H](N)[C@@H](O[C@H]2O[C@H](CN)[C@@H](O)[C@H](O)[C@H]2O)[C@H](O)[C@H]1O[C@H]1O[C@H](CO)[C@@H](O)[C@H](N)[C@H]1O | H37RV | MIC90 | 3.3 µg/mL |
| c1ccc(-c2cc(Nc3ccc(N4CCOCC4)cc3)n3cnnc3n2)nc1 | H37RV | MIC | > 100 µM |
| COc1ccc(-c2cc(C(F)(F)F)c3c(N)c(C(=O)NC45CC6CC(CC(O)(C6)C4)C5)sc3n2)cc1 | H37RV | IC50 | > 100 µM |
| NC(=O)c1cncc(Cn2c(=S)[nH]c3cc(CO)c(Cl)cc3c2=O)c1 | H37RV | MIC90 | 17.2 µM |
| CCc1ccc(CCNc2cc(-c3ccccn3)nc3nnc(C4CC4)n23)cc1 | H37RV | MIC | 50 µM (≈ 19.2 µg/mL) |
| Nc1c(C(=O)NCc2ccc(F)cc2)sc2nc(-c3ccccc3)ccc12 | H37RV | IC50 | > 100 µM |
| O=c1c2cc(Cl)c(CO)cc2[nH]c(=S)n1Cc1cccnc1 | H37RV | MIC90 | 3.6 µM |
| CCc1ccc(CCNc2cc(-c3ccco3)nc3nncn23)cc1 | H37RV | MIC | 0.43 µM (≈ 0.143 µg/mL) |
| O=c1c2cc(Cl)ncc2[nH]c(=S)n1Cc1cccnc1 | H37RV | MIC90 | 17.6 µM |
| COc1ccc(-c2cc(C(F)(F)F)c3c(N)c(C(=O)Nc4cccc(C)c4C)sc3n2)cc1OC | H37RV | IC50 | > 100 µM |
